Reference: ChEMBL document CHEMBL3352425, “Development of αGlcN(1↔1)αMan-based lipid A mimetics as a novel class of potent Toll-like receptor 4 agonists” (J Med Chem, 2014)
Active and inactive are the calls of the source. The rule behind the calls is not given here.

Assays:
[1] = Cytotoxicity against human DC by propidium iodide staining
In short: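 Immature monocyte-derived DCs were stimulated with compound across a wide concentration range, and cytotoxicity was assessed by propidium iodide staining.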

[2] = molecular target: Toll-like receptor 4 (Homo sapiens) (UniProt O00206); experiment: Agonist activity at human TLR4 in human THP1 cells assessed as induction of MyD88 signaling after 18 hrs by ELISA; format: cell-based; conditions: THP-1
In short: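 THP-1 cells were seeded at 10⁵ per well and differentiated to macrophage-like cells with 200 nM TPA for 24 h. Non-adherent cells were washed off, and the remainder rested 1 h in fresh complete RPMI with 10% FCS. Cells were then stimulated for 18 h, and TNF-α, IL-8 and MCP-1 in the supernatants were measured by ELISA.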

[3] = Induction of IL-6 level in C57BL/6J mouse BMDM at 1 nM after 16 hrs by ELISA; format: functional
In short: (§1)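 C57BL/6J bone marrow cells were differentiated 6 days with 40 ng/mL M-CSF in RPMI with 20% FBS, then seeded at 1 × 10⁶ cells/mL in RPMI with 10% FBS. After 24 h, cells were stimulated for 16 h, with nM concentrations based on compound MW. Supernatant cytokines were measured by ELISA.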

[4] = molecular target: Toll-like receptor 4 (Homo sapiens) (UniProt O00206); experiment: Agonist activity at human TLR4 expressed in HEK293 cells coexpressed with human MD2/CD14 assessed as activation of NFkappaB signaling at 10 ng/ml after 20 to 24 hrs by NFkappaB reporter assay; format: cell-based
In short: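 HEK-Blue hTLR4 cells (HEK293 co-transfected with hTLR4/MD-2/CD14), 25000 per well, were stimulated with compound diluted in DMEM with 10% FCS (final DMSO ≤0.005–0.01%) for 20–24 h at 37 °C, 5% CO2. Secreted SEAP in the supernatant was read with QUANTI-Blue at 650 nm. Data were pooled from n = 3 independent experiments, SEM.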

[5] = Induction of human DC maturation assessed as upregulation of MHC class 1 at 10 ng/ml after 24 hrs by flow cytometry; format: functional
THP-1 [6] = experiment: Induction of TNFalpha expression in human THP1 cells after 18 hrs by ELISA; format: functional, cell-based
In short: (§2)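 THP-1 cells in RPMI-1640 with 2 mM L-glutamine, antibiotics, 10% FCS; 10⁵ cells/well differentiated with 200 nM TPA for 24 h. Non-adherent cells washed off, 1 h recovery, then stimulated 18 h at indicated concentrations; E. coli Re-LPS or O111:B4 LPS as reference. DMSO stocks diluted in medium, final DMSO ≤0.01%. Supernatants assayed by ELISA.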

Homo sapiens [7] = species: Homo sapiens; experiment: Induction of TNFalpha release in human DC at 1 ng/ml by Luminex
THP-1 [8] = experiment: Induction of IL8 expression in human THP1 cells after 18 hrs by ELISA; format: functional, cell-based; in short: as §2
Homo sapiens [9] = species: Homo sapiens; experiment: Induction of IL10 release in human DC at 1 ng/ml by Luminex
[10] = Induction of TNFalpha level in C57BL/6J mouse BMDM at 1 nM after 16 hrs by ELISA; format: functional; in short: as §1
Homo sapiens [11] = species: Homo sapiens; experiment: Induction of IL12 release in human DC at 1 ng/ml by Luminex
[12] = Induction of human DC maturation assessed as upregulation of MHC class 2 at 10 ng/ml after 24 hrs by flow cytometry; format: functional
THP-1 [13] = experiment: Induction of MCP1 expression in human THP1 cells after 18 hrs by ELISA; format: functional, cell-based; in short: as §2
[14] = Induction of human DC maturation assessed as upregulation of CD86 at 10 ng/ml after 24 hrs by flow cytometry; format: functional
Homo sapiens [15] = species: Homo sapiens; experiment: Induction of IL6 release in human DC at 1 ng/ml by Luminex
BMDM = experiment: Induction of IL-6 level in C57BL/6J mouse BMDM after 16 hrs by ELISA; format: functional
In short: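 Bone marrow flushed from femur and tibia, erythrocytes lysed (0.88% ammonium chloride, 15 min, 37 °C), differentiated 6 days in RPMI/20% FBS with 40 ng/mL M-CSF. Replated at 1 × 10⁶ cells/mL in RPMI/10% FBS, stimulated after 24 h for 16 h. Nanomolar doses calculated from MW. DMSO stocks diluted in medium, final DMSO ≤0.01%. Supernatant IL-6 by ELISA.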

Chain of Toll-like receptor 4 (Homo sapiens) (O00206 whole entry): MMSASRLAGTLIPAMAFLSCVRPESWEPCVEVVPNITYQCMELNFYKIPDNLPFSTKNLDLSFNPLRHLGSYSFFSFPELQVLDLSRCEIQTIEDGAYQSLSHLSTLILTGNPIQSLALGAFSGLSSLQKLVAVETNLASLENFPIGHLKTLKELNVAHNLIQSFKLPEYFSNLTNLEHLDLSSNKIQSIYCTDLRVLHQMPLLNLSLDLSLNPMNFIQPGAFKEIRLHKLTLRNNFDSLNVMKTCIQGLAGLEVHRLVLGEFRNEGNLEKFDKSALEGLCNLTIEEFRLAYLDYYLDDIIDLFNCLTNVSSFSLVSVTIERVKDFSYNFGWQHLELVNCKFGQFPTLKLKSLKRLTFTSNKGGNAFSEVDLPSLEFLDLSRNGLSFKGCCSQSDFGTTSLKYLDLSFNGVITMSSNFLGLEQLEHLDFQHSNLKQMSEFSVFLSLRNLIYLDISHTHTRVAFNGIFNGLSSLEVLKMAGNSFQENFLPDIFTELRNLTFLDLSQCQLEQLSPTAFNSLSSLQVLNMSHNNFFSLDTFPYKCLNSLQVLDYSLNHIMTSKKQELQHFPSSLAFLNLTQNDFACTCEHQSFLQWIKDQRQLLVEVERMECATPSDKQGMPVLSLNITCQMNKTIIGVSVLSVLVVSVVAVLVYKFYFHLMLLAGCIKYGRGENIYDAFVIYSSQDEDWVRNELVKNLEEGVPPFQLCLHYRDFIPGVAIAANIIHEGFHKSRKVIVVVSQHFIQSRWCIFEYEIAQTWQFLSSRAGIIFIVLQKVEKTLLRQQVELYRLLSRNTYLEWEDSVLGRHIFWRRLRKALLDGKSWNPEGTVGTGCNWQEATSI

CCCCCCCCCCCCCC(=O)O[C@H](CCCCCCCCCCC)CC(=O)O[C@@H]1[C@@H](NC(=O)C[C@@H](CCCCCCCCCCC)OC(=O)CCCCCCCCCCC)[C@@H](O[C@H]2O[C@H](COP(=O)(O)O)[C@@H](OC(=O)C[C@H](CCCCCCCCCCC)OC(=O)CCCCCCCCCCC)[C@H](O)[C@@H]2OC)O[C@H](CO)[C@H]1OP(=O)(O)O
Activity [1]: Non-toxic | Activity [2]: Active | Activity [3]: 1500 pg/mL | Activity [4]: Active | Activity [5]: Active | Activity (THP-1 [6]): Dose-dependent effect | Activity (Homo sapiens [7]): Active | Activity (THP-1 [8]): Dose-dependent effect | Activity (Homo sapiens [9]): Active | Activity [10]: 4000 pg/mL | Activity (Homo sapiens [11]): Active | Activity [12]: Active | Activity (THP-1 [13]): Active | Activity [14]: Active | Activity (Homo sapiens [15]): Active

CCCCCCCCCCCCCC(=O)O[C@H](CCCCCCCCCCC)CC(=O)N[C@H]1[C@H](OC[C@H]2O[C@H](OP(=O)(O)O)[C@H](NC(=O)C[C@H](O)CCCCCCCCCCC)[C@@H](OC(=O)C[C@H](O)CCCCCCCCCCC)[C@@H]2O)O[C@H](CO)[C@@H](OP(=O)(O)O)[C@@H]1OC(=O)C[C@@H](CCCCCCCCCCC)OC(=O)CCCCCCCCCCCCC
Activity [10]: 2000 pg/mL

CCCCCCCCCCCCCC(=O)O[C@H](CCCCCCCCCCC)CC(=O)O[C@@H]1[C@@H](NC(=O)C[C@@H](CCCCCCCCCCC)OC(=O)CCCCCCCCCCC)[C@@H](O[C@H]2O[C@H](COP(=O)(O)O)[C@@H](OC(=O)C[C@H](CCCCCCCCCCC)OC(=O)CCCCCCCCC)[C@H](O)[C@@H]2OC)O[C@H](CO)[C@H]1OP(=O)(O)O
Activity [1]: Non-toxic | Activity [2]: Active | Activity [3]: 1500 pg/mL | Activity (THP-1 [6]): Dose-dependent effect | Activity (THP-1 [8]): Dose-dependent effect | Activity [10]: 4000 pg/mL | Activity (THP-1 [13]): Active

CCCCCCCCCCCCCC(=O)O[C@H](CCCCCCCCCCC)CC(=O)O[C@@H]1[C@@H](NC(=O)C[C@@H](CCCCCCCCCCC)OC(=O)CCCCCCCCCCC)[C@@H](O[C@H]2O[C@H](CO)[C@@H](OC(=O)C[C@H](CCCCCCCCCCC)OC(=O)CCCCCCCCCCC)[C@H](O)[C@@H]2OC)O[C@H](CO)[C@H]1OP(=O)(O)O
Activity [1]: Non-toxic | Activity (THP-1 [6]): inactive | Activity (Homo sapiens [7]): inactive | Activity (THP-1 [8]): inactive | Activity (Homo sapiens [9]): inactive | Activity (BMDM): Dose-dependent effect | Activity [10]: 500 pg/mL | Activity (Homo sapiens [11]): inactive | Activity (THP-1 [13]): inactive | Activity (Homo sapiens [15]): inactive
